# Results as given in ChEMBL document CHEMBL4689842, “EUbOPEN Chemogenomics Library wave 1” (2021).
# System: U2OS
# Assay: Multiplex assay against U2OS
# Assay type: toxicity, cell-based
# Conditions: human
# Summary of the method: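 Values for tubulin, mitochondrial-mass and membrane-permeability phenotypes are per cents of cells with healthy nuclei. These cells were identified by CellPathfinder machine-learning gating of live cells that had been stained at seeding with Hoechst33342, BioTracker Green Microtubule Cytoskeleton Dye, MitoTracker Red and Annexin V Alexa Fluor 680 and imaged on a CQ1 microscope at 37°C and 5% CO2 after compound addition. The gating first set Hoechst high-intensity objects apart from normal cells, then split normal cells into healthy, pyknosed or fragmented nuclei, and pyknosed cells into mitotic or apoptotic.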
# [1] = 12 h, 1 µM, compound concentration 1 uM, replicate 1
# [2] = 12 h, 1 µM, compound concentration 1 uM, replicate 2
# [3] = 12 h, 10 µM, compound concentration 10 uM, replicate 1
# [4] = 12 h, 10 µM, compound concentration 10 uM, replicate 2
# [5] = 24 h, 1 µM, compound concentration 1 uM, replicate 1
# [6] = 24 h, 1 µM, compound concentration 1 uM, replicate 2
# [7] = 24 h, 10 µM, compound concentration 10 uM, replicate 1
# [8] = 24 h, 10 µM, compound concentration 10 uM, replicate 2
# [9] = 48 h, 1 µM, compound concentration 1 uM, replicate 1
# [10] = 48 h, 1 µM, compound concentration 1 uM, replicate 2
# [11] = 48 h, 10 µM, compound concentration 10 uM, replicate 1
# [12] = 48 h, 10 µM, compound concentration 10 uM, replicate 2
compound,measurement,setting,value
Cc1[nH]c(/C=C2\C(=O)Nc3ccc(S(=O)(=O)N(C)c4cccc(Cl)c4)cc32)c(C)c1C(=O)N1CCN(C)CC1,Population Apoptotic (%),[1],66%
same,Population Fragmented Nuclei (%),[1],13%
same,Population Mitochondria Different-Phenotype (%),[1],58%
same,Population Mitotic Cells (%),[1],33%
same,Population Pyknosed Nuclei (%),[1],9%
same,Population Tubulin-Different-Phenotype (%),[1],80%
same,Total Cell Count,[1],305
same,Population Apoptotic (%),[2],100%
same,Population Fragmented Nuclei (%),[2],16%
same,Population Healthy Nuclei (%),[2],77%
same,Population Hoechst High Intensity Objects (%),[2],12%
same,Population Membrane Permeable-Phenotype (%),[2],12%
same,Population Mitochondria Different-Phenotype (%),[2],42%
same,Population Mitotic Cells (%),[2],0%
same,Population Normal (%),[2],87%
same,Population Pyknosed Nuclei (%),[2],6%
same,Population Tubulin-Different-Phenotype (%),[2],68%
same,Total Cell Count,[2],90
same,Population Apoptotic (%),[3],60%
same,Population Fragmented Nuclei (%),[3],12%
same,Population Healthy Nuclei (%),[3],76%
same,Population Hoechst High Intensity Objects (%),[3],8%
same,Population Membrane Permeable-Phenotype (%),[3],24%
same,Population Mitochondria Different-Phenotype (%),[3],68%
same,Population Mitotic Cells (%),[3],40%
same,Population Normal (%),[3],91%
same,Population Pyknosed Nuclei (%),[3],11%
same,Total Cell Count,[3],147
same,Population Apoptotic (%),[4],25%
same,Population Fragmented Nuclei (%),[4],10%
same,Population Healthy Nuclei (%),[4],74%
same,Population Hoechst High Intensity Objects (%),[4],12%
same,Population Membrane Permeable-Phenotype (%),[4],40%
same,Population Mitochondria Different-Phenotype (%),[4],97%
same,Population Mitotic Cells (%),[4],75%
same,Population Normal (%),[4],87%
same,Population Pyknosed Nuclei (%),[4],16%
same,Population Tubulin-Different-Phenotype (%),[4],100%
same,Total Cell Count,[4],70
same,Population Apoptotic (%),[5],73%
same,Population Fragmented Nuclei (%),[5],11%
same,Population Healthy Nuclei (%),[5],77%
same,Population Hoechst High Intensity Objects (%),[5],9%
same,Population Membrane Permeable-Phenotype (%),[5],7%
same,Population Mitochondria Different-Phenotype (%),[5],51%
same,Population Mitotic Cells (%),[5],26%
same,Population Normal (%),[5],90%
same,Population Pyknosed Nuclei (%),[5],11%
same,Population Tubulin-Different-Phenotype (%),[5],61%
same,Total Cell Count,[5],272
same,Population Apoptotic (%),[6],100%
same,Population Fragmented Nuclei (%),[6],18%
same,Population Healthy Nuclei (%),[6],72%
same,Population Hoechst High Intensity Objects (%),[6],8%
same,Population Membrane Permeable-Phenotype (%),[6],10%
same,Population Mitochondria Different-Phenotype (%),[6],40%
same,Population Mitotic Cells (%),[6],0%
same,Population Normal (%),[6],91%
same,Population Pyknosed Nuclei (%),[6],9%
same,Population Tubulin-Different-Phenotype (%),[6],55%
same,Total Cell Count,[6],65
same,Population Apoptotic (%),[7],82%
same,Population Fragmented Nuclei (%),[7],13%
same,Population Healthy Nuclei (%),[7],68%
same,Population Hoechst High Intensity Objects (%),[7],8%
same,Population Membrane Permeable-Phenotype (%),[7],46%
same,Population Mitochondria Different-Phenotype (%),[7],88%
same,Population Mitotic Cells (%),[7],17%
same,Population Normal (%),[7],91%
same,Population Pyknosed Nuclei (%),[7],17%
same,Population Tubulin-Different-Phenotype (%),[7],100%
same,Total Cell Count,[7],140
same,Population Apoptotic (%),[8],100%
same,Population Fragmented Nuclei (%),[8],17%
same,Population Healthy Nuclei (%),[8],73%
same,Population Membrane Permeable-Phenotype (%),[8],84%
same,Population Mitochondria Different-Phenotype (%),[8],100%
same,Population Mitotic Cells (%),[8],0%
same,Population Pyknosed Nuclei (%),[8],9%
same,Total Cell Count,[8],71
same,Population Apoptotic (%),[9],80%
same,Population Fragmented Nuclei (%),[9],18%
same,Population Healthy Nuclei (%),[9],70%
same,Population Hoechst High Intensity Objects (%),[9],4%
same,Population Membrane Permeable-Phenotype (%),[9],10%
same,Population Mitochondria Different-Phenotype (%),[9],32%
same,Population Mitotic Cells (%),[9],19%
same,Population Normal (%),[9],95%
same,Population Pyknosed Nuclei (%),[9],11%
same,Population Tubulin-Different-Phenotype (%),[9],30%
same,Total Cell Count,[9],261
same,Population Apoptotic (%),[10],25%
same,Population Fragmented Nuclei (%),[10],16%
same,Population Healthy Nuclei (%),[10],77%
same,Population Hoechst High Intensity Objects (%),[10],14%
same,Population Membrane Permeable-Phenotype (%),[10],21%
same,Population Mitochondria Different-Phenotype (%),[10],30%
same,Population Mitotic Cells (%),[10],75%
same,Population Normal (%),[10],85%
same,Population Pyknosed Nuclei (%),[10],5%
same,Population Tubulin-Different-Phenotype (%),[10],37%
same,Total Cell Count,[10],62
same,Population Fragmented Nuclei (%),[11],24%
same,Population Healthy Nuclei (%),[11],50%
same,Population Hoechst High Intensity Objects (%),[11],7%
same,Population Membrane Permeable-Phenotype (%),[11],76%
same,Population Mitochondria Different-Phenotype (%),[11],91%
same,Population Normal (%),[11],92%
same,Population Pyknosed Nuclei (%),[11],24%
same,Total Cell Count,[11],186
same,Population Apoptotic (%),[12],100%
same,Population Fragmented Nuclei (%),[12],14%
same,Population Healthy Nuclei (%),[12],72%
same,Population Hoechst High Intensity Objects (%),[12],15%
same,Population Membrane Permeable-Phenotype (%),[12],88%
same,Population Mitochondria Different-Phenotype (%),[12],100%
same,Population Mitotic Cells (%),[12],0%
same,Population Normal (%),[12],84%
same,Population Pyknosed Nuclei (%),[12],12%
same,Population Tubulin-Different-Phenotype (%),[12],100%
same,Total Cell Count,[12],84
